Most compounds without a hit are left out; they make up all but 3.7% or so of the library.
KCNK3 block: human KCNK3 channel inhibitors, primary screen, CHO cells, FluxOR thallium flux, B-score | FluxOR fluorescence; hits give low values | Potassium channel subfamily K member 3 (Homo sapiens), O14649 | B-score at 10 µM | hit rate 0.84% among 340,000;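 active = B-score under library mean minus 4 SD, starting fluorescence ratio at most library mean plus 5 SD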;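 note: more negative B-score means stronger inhibition of thallium flux through KCNK3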
hERG rescue: hERG rescue from dofetilide block, primary screen, cell-based, CHO-hERG, FluxOR thallium flux, dofetilide IC70; Voltage-gated inwardly rectifying potassium channel KCNH2 (Homo sapiens), Q12809; dofetilide IC70 present; activation (rescue from dofetilide block), less the hit threshold, % at 10 µM; hit rate 0.51% among 310,000; AID 1511, 2009;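 active = activation above the mean of controls blocked by dofetilide plus 5 SD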;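 note: thallium influx through hERG after potassium depolarization seen as dye fluorescence rise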
KCNK9 block: KCNK9 potassium channel inhibitors, primary screen, HEK293 cells, thallium flux; hit rate 1.2% among 310,000; B-score at 10 µM; Potassium channel subfamily K member 9 (Homo sapiens), Q9NPC2; FluxOR thallium flux fluorescence; hits give low values;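 active = ratio B-score over 3 SD below the library mean, with starting fluorescence within 5 SD of its mean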;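 note: negative B-score means less thallium flux so channel inhibition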
KCNQ1 act: potentiators or activators of KCNQ1 channel, primary screen, cell-based, thallium flux, high-throughput; Potassium voltage-gated channel subfamily KQT member 1 (Homo sapiens), P51787; CHO-K1 KCNQ1, thallium flux FluxOR fluorescence; hits give high values; B-score at 10 µM; hit rate 0.35% among 310,000; AID 2648, 2010;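 active = fluorescence ratio B-score, a plate-corrected score, at least three library SD, with initial intensity B-score within 5 SD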
Target sequence (P51787 whole entry, looked up): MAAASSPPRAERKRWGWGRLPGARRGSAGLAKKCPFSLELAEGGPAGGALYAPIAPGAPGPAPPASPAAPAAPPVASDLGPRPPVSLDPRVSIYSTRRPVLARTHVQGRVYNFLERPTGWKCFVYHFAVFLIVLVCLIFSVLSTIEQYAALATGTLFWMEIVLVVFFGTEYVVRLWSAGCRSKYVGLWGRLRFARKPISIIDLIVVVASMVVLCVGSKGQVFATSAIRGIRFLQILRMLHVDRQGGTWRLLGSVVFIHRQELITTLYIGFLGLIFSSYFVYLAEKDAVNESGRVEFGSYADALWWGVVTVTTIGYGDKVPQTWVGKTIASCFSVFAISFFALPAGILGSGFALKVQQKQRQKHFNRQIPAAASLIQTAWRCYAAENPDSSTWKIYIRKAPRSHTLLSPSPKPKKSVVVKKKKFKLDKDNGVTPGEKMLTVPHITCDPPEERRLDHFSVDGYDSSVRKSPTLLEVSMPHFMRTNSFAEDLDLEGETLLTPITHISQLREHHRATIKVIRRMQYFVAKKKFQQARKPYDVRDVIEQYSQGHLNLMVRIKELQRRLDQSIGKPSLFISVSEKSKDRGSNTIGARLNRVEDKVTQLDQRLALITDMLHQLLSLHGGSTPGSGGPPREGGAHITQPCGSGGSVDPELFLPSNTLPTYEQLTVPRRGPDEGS
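Test system: CHO-K1 cells stably expressing KCNQ1 / Medium: assay buffer / Also added: depolarizing K+/Tl+ stimulus, K2SO4 and Tl2SO4 each 12.5 mM in 5x stock / Incubation: 90 min dye loading and 20 min compound exposure, both at room temperature / Signal: thallium influx via FluxOR fluorescence, kinetic imaging / Evaluation: B score of baseline-normalized fluorescence ratio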
KCNQ1 block: inhibitors of human KCNQ1 channel, primary screen, cell-based, thallium flux, high-throughput. Potassium voltage-gated channel subfamily KQT member 1 (Homo sapiens), P51787. CHO-K1 KCNQ1, FluxOR thallium flux fluorescence; hits give high values. B-score at 10 µM. hit rate 1.3% among 310,000. AID 2642, 2010;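 active = compounds whose thallium flux B-score, printed positive for inhibition, exceeds three library SD while starting fluorescence stays within three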;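 note: channel opened by potassium depolarization with thallium stimulus after 20 min compound exposure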
Kir21 block: inhibitors of mouse Kir2.1 inward-rectifier potassium channel | Inward rectifier potassium channel 2 (Mus musculus), P35561 | HEK293-Kir2.1, FluxOR thallium flux fluorescence; hits give low values | hit rate 0.85% among 310,000 | B-score at 10 µM | AID 1672, 2009;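 active = fluorescence ratio B-score at or below minus 3 SD of library scores, with starting-brightness B-score within 2 SD, cut at about -4.2 in these data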;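 note: channel flux triggered by added potassium and thallium sulfate stimulus; B-score of peak minus minimum fluorescence over baseline after thallium stimulus; more negative B-score means stronger Kir2.1 block with less thallium influx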
* marks the source's active call; other numbers are inactive results; i = inactive; / = not tested or not shown.

SMILES	KCNK3 block	hERG rescue	KCNK9 block	KCNQ1 act	KCNQ1 block	Kir21 block
C=CCN1C=C/C(=C\C=C(C#N)C#N)c2ccccc21	i	-8.3	i	i	i	0.33
COc1cc(-c2cc(C(=O)Nc3cccc(C(C)=O)c3)c3ccccc3n2)cc(OC)c1OC	-11.2*	-15.3	i	i	i	-0.49
CC(C)c1nc(=S)c2ccccc2[nH]1	i	-3.9	i	i	i	0.73
CC(=O)C[C@H]1c2cc(C(F)(F)F)ccc2S(=O)(=O)N1Cc1ccccc1	i	-12.5	i	9*	i	0.46
CN(CCc1ccccc1)C(=O)c1ccc(NC(=O)Cc2ccc(NC(=O)C3CCN(C(=O)CCc4ccccc4)CC3)cc2)cc1	i	/	/	/	/	/
O=C(NCc1ccccn1)C1CCCN(S(=O)(=O)c2cc(Cl)ccc2Cl)C1 (stereo unspecified)	i	/	/	/	/	/
CC(C)c1ccccc1OCCCN1CCCC1	i	-2.3	i	i	i	-0.9
O=S(=O)(Nc1ccc2cn[nH]c2c1)c1ccc(Cl)cc1	i	-6.9	i	i	i	-2.76
O=C1C2CCCCC2C(=O)N1c1ccc(S(=O)(=O)Nc2ncccn2)cc1 (stereo unspecified)	i	-13.2	i	i	i	0.34
COc1cc(C(=O)OCC(=O)NCc2ccc(F)cc2)ccc1OCC(C)C	i	-9.8	i	i	i	3.51
Oc1c(C=Nc2ccc(Cl)cn2)sc2ccccc12	i	-13.4	i	i	i	0
O=C(CCc1ccccc1Cl)Nc1ccc(S(=O)(=O)N2CCOCC2)cc1	i	7.0*	i	i	i	-1.73
CCOC(=O)N1CCN(C(=O)COC(=O)CNC(=O)c2ccc(OCC)c(OCC)c2)CC1	i	/	/	/	/	/
Cc1nnc(SCC(=O)NNC(=O)COc2ccc(Cl)cc2)n1C	i	-3.7	i	i	i	0.7
O=C(Nc1ccc(Cl)c([N+](=O)[O-])c1)C(Sc1ccccc1)c1ccccc1 (stereo unspecified)	i	-17.1	i	i	11*	1.37
C=CCSC1=N/C(=C\c2cc(OCC)c(OC(C)=O)c([N+](=O)[O-])c2)C(=O)S1	i	-16.9	i	i	9*	0.02
Cc1ccc(NC(=O)CN2CCN(Cc3ccccc3)CC2)cc1Cl	i	-5.2	i	i	i	-1.88
S=c1nc(C2CC2)[nH]c2ccccc12	i	20.1*	i	29*	i	1.97
CCOC(=O)C(C)On1c(-c2ccccc2)nc2ccc([N+](=O)[O-])cc21 (stereo unspecified)	i	-16.1	i	i	i	-1.41
Cc1nn2c(c1-c1ccc(Cl)cc1)N=C(c1ccco1)CC2c1ccccc1 (stereo unspecified)	i	-4.6	-6.68*	i	7*	0.37
COc1cccc(OC(=O)c2ccccc2)c1OC(=O)c1ccccc1	i	/	/	/	/	/
CC1(C)CC(=O)C2=C(C1)NC1=C(C(=O)c3ccccc31)C2c1cc([N+](=O)[O-])ccc1O (stereo unspecified)	i	-12.8	i	i	6*	0.34
CC1CCCCN1C(=O)COC(=O)C1CCN(S(=O)(=O)c2c(Cl)cccc2Cl)CC1 (stereo unspecified)	i	-14.6	i	i	i	1.33

From PubChem BioAssay
